In ChEMBL document CHEMBL2062496, “Identification of a sirtuin 3 inhibitor that displays selectivity over sirtuin 1 and 2” (Eur J Med Chem, 2012):
The source made the active and inactive calls. The calls are words filed in the database; no cut-off is given here.

Experiments:
SK-MEL-28 [1] = assay: Increase in superoxide level in human SK-MEL-28 cells maintained in medium containing GF and glucose at 100 uM after 24 hrs by DHE-based fluorescence ssay; format: functional, cell-based
Method in brief: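 Cells (SK-MEL-28) were kept 24 h in growth medium (DMEM + 10% serum) with or without 100 µM compound; antimycin was the positive control. They were labelled at 37 °C with DHE (10 µmol/L, 1% DMSO) in Locke's containing 5 mmol/L pyruvate for 40 min, stopped on ice and trypsinized. Flow-cytometric MFI of 10,000 cells, corrected for unlabelled autofluorescence; 3–4 separate experiments.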

NCI-H226 = assay: Growth of human NCI-H226 cells assessed as cell growth at 10 uM after 48 hrs by MTT assay; conditions: NCI-H226, 48 h
RPMI-8226 = assay: Growth inhibition of human RPMI8226 cells assessed as cell growth at 10 uM after 48 hrs by MTT assay; values are per cent of control; conditions: RPMI-8226, 48 h
MCF7 = assay: Growth inhibition of human MCF7 cells assessed as cell growth at 10 uM after 48 hrs by MTT assay; values are per cent of control; conditions: MCF7, 48 h
PC-3 = assay: Growth inhibition of human PC3 cells assessed as cell growth at 10 uM after 48 hrs by MTT assay; values are per cent of control; conditions: PC-3, 48 h
T47D = assay: Growth inhibition of human T47D cells assessed as cell growth at 10 uM after 48 hrs by MTT assay; values are per cent of control
SN12C = assay: Growth inhibition of human SN12C cells assessed as cell growth at 10 uM after 48 hrs by MTT assay; values are per cent of control
SK-MEL-28 [2] = assay: Reduction in ATP level in human SK-MEL-28 cells at 100 uM maintained in Locke's solution after 24 hrs by luciferase-based assay in absence of GF and glucose; format: functional, cell-based
Method in brief: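 SK-MEL-28 cells were grown 24 h in Locke's saline lacking glucose and serum, with or without 100 µM compound; antimycin was the positive control. Cellular ATP was released with a somatic-cell releasing reagent, then luciferase/luciferin assay mix was added and bioluminescence read. Mean ± S.E.M. of 10–14 replicates from 3 separate experiments.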

NCI-H322M = assay: Growth of human NCI-H322M cells assessed as cell growth at 10 uM after 48 hrs by MTT assay

c1cncc(-c2cnn[nH]2)c1
Activity (SK-MEL-28 [1]): Active | growth, % of control at 10 µM (NCI-H226): 80.6% | growth, % of control at 10 µM (RPMI-8226): 66.9% | growth, % of control at 10 µM (MCF7): 117% | growth, % of control at 10 µM (PC-3): 88.5% | growth, % of control at 10 µM (T47D): 102% | growth, % of control at 10 µM (SN12C): 102% | Activity (SK-MEL-28 [2]): Active | growth, % of control at 10 µM (NCI-H322M): 104%
